ChEMBL document CHEMBL1137816, “New polyhydroxylated pyrrolidine, piperidine, and pyrrolizidine alkaloids from Scilla sibirica” (J Nat Prod, 2002)
Calls of active or inactive are those of the source. The calls are words filed in the database; no cut-off is given here.

Experiments:
[1] = target: T1, Beta-mannosidase (Rattus norvegicus) (UniProt Q4FZV0); assay: Inhibition of rat epididymis beta-mannosidase assessed as p-nitrophenol release at 1000 uM after 30 mins by spectrophotometry
T1 sequence (whole entry): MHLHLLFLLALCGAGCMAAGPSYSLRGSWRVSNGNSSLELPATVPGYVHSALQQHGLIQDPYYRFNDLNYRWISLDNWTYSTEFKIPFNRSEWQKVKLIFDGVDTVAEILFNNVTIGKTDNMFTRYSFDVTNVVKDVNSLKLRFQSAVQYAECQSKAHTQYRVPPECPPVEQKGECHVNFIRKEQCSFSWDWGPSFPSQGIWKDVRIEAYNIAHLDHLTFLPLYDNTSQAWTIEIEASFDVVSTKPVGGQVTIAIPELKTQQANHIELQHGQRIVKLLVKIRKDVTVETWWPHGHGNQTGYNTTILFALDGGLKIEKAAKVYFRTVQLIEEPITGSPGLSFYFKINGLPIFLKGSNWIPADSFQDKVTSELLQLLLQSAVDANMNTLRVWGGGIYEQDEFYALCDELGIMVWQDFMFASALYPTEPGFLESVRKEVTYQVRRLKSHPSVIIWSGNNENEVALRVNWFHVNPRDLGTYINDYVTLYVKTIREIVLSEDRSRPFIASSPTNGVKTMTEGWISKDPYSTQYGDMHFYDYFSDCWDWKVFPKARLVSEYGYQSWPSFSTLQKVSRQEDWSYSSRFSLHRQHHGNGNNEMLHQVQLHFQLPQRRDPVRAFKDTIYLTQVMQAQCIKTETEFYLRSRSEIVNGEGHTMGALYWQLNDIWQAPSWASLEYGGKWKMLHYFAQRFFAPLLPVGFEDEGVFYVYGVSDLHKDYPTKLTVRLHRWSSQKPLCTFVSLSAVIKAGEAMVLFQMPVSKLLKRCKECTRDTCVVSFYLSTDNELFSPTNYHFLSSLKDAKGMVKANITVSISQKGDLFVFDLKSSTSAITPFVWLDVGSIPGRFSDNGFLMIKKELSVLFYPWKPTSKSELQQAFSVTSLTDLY
Outline: (§1)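 p-Nitrophenyl glycoside substrates: Penicillium decumbens α-L-rhamnosidase at pH 4.5, bovine epididymis α-L-fucosidase at pH 5.5, bovine liver β-galactosidase at pH 6.8. β-Mannosidase came from rat epididymal fluid purified from epididymis, with p-nitrophenyl-β-D-mannoside at pH 5.2. Enzyme, substrate and inhibitor were incubated 30 min at 37 °C. The reaction was stopped with 400 mM Na2CO3, and p-nitrophenol was read at 400 nm.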

[2] = Inhibition of Penicillium decumbens alpha-L-rhamnosidase assessed as p-nitrophenol release after 30 mins by spectrophotometry
Outline: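 Penicillium decumbens enzyme assayed at pH 4.5 with the appropriate p-nitrophenyl glycoside. Substrate, diluted enzyme and inhibitor were incubated 30 min at 37 °C, then stopped with 400 mM Na2CO3. Released p-nitrophenol was read at 400 nm.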

Oryza sativa = assay: Inhibition of rice alpha-glucosidase assessed as D-glucose release at 1000 uM after 10 mins by Glucose B-test
Outline: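 Rice α-glucosidase was assayed with maltose as substrate at the enzyme's optimum pH. Incubation with inhibitor was 10 min at 37 °C. Released D-glucose was determined colorimetrically by Glucose B-test.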

[3] = target: Oligo-1,6-glucosidase IMA1 (Saccharomyces cerevisiae S288c) (UniProt P53051); assay: Inhibition of yeast alpha-glucosidase assessed as p-nitrophenol release at 1000 uM after 30 mins measured spectrometrically at 400 nm
[4] = target: Lysosomal alpha-glucosidase (Rattus norvegicus) (UniProt Q6P7A9); assay: Inhibition of rat intestinal maltase assessed as D-glucose release at 1000 uM after 30 mins by Glucose B-test
Outline: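 Brush border membranes from rat small intestine served as the enzyme source, with maltose substrate at pH 5.8. Incubation with inhibitor was 30 min at 37 °C. Released D-glucose was measured colorimetrically by Glucose B-test.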

[5] = target: T2, Tissue alpha-L-fucosidase (Bos taurus) (UniProt Q2KIM0); assay: Inhibition of bovine epididymis alpha-L-fucosidase assessed as p-nitrophenol release at 1000 uM after 30 mins by spectrophotometry; outline: as §1
T2 sequence (whole entry): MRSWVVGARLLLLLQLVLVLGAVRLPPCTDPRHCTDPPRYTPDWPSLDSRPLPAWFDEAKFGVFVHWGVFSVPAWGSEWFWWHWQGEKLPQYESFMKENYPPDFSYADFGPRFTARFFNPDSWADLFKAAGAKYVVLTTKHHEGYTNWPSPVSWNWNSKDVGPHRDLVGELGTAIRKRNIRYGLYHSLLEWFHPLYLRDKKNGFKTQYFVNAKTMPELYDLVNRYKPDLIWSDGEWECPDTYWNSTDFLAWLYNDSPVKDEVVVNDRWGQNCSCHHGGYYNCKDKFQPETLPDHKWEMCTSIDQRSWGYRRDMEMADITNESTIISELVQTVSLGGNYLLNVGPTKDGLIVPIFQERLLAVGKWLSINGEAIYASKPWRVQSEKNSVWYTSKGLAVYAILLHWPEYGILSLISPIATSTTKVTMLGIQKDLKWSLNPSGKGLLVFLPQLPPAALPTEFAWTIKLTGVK

[6] = target: Lysosomal alpha-glucosidase (Rattus norvegicus) (UniProt Q6P7A9); assay: Inhibition of rat liver lysosome alpha-glucosidase assessed as p-nitrophenol release at 1000 uM after 30 mins measured spectrometrically at 400 nm
Alpha-glucosidase MAL12 = Alpha-glucosidase MAL12 (Saccharomyces cerevisiae S288c, UniProt P53341); assay: Inhibition of yeast alpha-glucosidase assessed as p-nitrophenol release after 30 mins measured at 400 nm
Beta-glucosidase A = Beta-glucosidase A (Caldicellulosiruptor saccharolyticus, UniProt P10482); assay: Inhibition of Caldocellum saccharolyticum beta-glucosidase assessed as p-nitrophenol release after 30 mins measured spectrometrically at 400 nm
Beta-mannosidase = target: T3, Beta-mannosidase (Rattus norvegicus, UniProt Q4FZV0); assay: Inhibition of rat epididymis beta-mannosidase assessed as p-nitrophenol release after 30 mins by spectrophotometry
T3 sequence (Q4FZV0 whole entry): T1 sequence (whole entry)
Outline: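 Source was rat epididymal fluid purified from epididymis. Assayed at pH 5.2 with p-nitrophenyl-β-D-mannoside, incubated with inhibitor 30 min at 37 °C. Stopped with 400 mM Na2CO3; p-nitrophenol read at 400 nm.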

Beta-galactosidase = target: T4, Beta-galactosidase (Bos taurus, UniProt Q58D55); assay: Inhibition of bovine liver beta-galactosidase assessed as p-nitrophenol release after 30 mins by spectrophotometry
T4 sequence (Q58D55 whole entry): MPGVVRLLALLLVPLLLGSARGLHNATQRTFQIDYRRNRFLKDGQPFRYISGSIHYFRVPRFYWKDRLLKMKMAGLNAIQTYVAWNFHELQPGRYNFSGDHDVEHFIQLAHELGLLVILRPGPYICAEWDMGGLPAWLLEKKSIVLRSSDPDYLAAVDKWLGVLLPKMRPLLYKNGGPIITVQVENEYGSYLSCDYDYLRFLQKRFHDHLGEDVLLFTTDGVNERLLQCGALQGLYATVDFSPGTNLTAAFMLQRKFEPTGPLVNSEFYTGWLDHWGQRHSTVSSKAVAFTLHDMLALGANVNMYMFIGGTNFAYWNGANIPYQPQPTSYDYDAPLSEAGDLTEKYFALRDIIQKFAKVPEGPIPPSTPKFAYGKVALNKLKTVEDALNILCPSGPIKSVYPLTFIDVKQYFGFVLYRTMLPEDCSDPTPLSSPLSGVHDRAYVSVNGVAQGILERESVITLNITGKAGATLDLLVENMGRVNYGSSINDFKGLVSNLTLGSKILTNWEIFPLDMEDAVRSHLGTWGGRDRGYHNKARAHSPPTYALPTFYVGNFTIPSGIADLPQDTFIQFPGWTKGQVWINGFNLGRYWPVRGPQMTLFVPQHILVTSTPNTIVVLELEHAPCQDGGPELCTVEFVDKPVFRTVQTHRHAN
Outline: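 Bovine liver enzyme at pH 6.8 with the appropriate p-nitrophenyl glycoside. Incubated with inhibitor 30 min at 37 °C, quenched with 400 mM Na2CO3, and released p-nitrophenol read at 400 nm.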

[7] = target: T5, Beta-galactosidase (Bos taurus) (UniProt Q58D55); assay: Inhibition of bovine liver beta-galactosidase assessed as p-nitrophenol release at 1000 uM after 30 mins by spectrophotometry; outline: as §1
T5 sequence (whole entry): T4 sequence (Q58D55 whole entry)

[8] = target: T6, Tissue alpha-L-fucosidase (Bos taurus, UniProt Q2KIM0); assay: Inhibition of bovine epididymis alpha-L-fucosidase assessed as p-nitrophenol release after 30 mins by spectrophotometry
T6 sequence (Q2KIM0 whole entry): T2 sequence (whole entry)
Outline: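 Enzyme from bovine epididymis, run at pH 5.5 with the appropriate p-nitrophenyl glycoside substrate. Enzyme, substrate and inhibitor incubated together 30 min at 37 °C. Reaction stopped by adding 400 mM Na2CO3; p-nitrophenol measured spectrometrically at 400 nm.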

Penicillium decumbens = assay: Inhibition of Penicillium decumbens alpha-L-rhamnosidase assessed as p-nitrophenol release at 1000 uM by spectrophotometry; outline: as §1
[9] = target: Oligo-1,6-glucosidase IMA1 (Saccharomyces cerevisiae S288c) (UniProt P53051); assay: Inhibition of yeast alpha-glucosidase assessed as D-glucose release at 1000 uM after 30 mins by Glucose B-test
[10] = target: Lysosomal alpha-glucosidase (Rattus norvegicus) (UniProt Q6P7A9); assay: Inhibition of rat liver lysosome alpha-glucosidase assessed as D-glucose release at 1000 uM after 30 mins by Glucose B-test
[11] = Inhibition of rat intestinal amyloglucosidase
[12] = Inhibition of rice alpha-glucosidase assessed as D-glucose release after 10 mins by Glucose B-test; set-up: species or system Oryza sativa
Outline: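 Rice enzyme with maltose as substrate at the enzyme's optimum pH. Incubation with inhibitor ran 10 min at 37 °C. Released D-glucose determined colorimetrically with a glucose test kit.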

Sequence of Lysosomal alpha-glucosidase (Rattus norvegicus) (Q6P7A9 whole entry): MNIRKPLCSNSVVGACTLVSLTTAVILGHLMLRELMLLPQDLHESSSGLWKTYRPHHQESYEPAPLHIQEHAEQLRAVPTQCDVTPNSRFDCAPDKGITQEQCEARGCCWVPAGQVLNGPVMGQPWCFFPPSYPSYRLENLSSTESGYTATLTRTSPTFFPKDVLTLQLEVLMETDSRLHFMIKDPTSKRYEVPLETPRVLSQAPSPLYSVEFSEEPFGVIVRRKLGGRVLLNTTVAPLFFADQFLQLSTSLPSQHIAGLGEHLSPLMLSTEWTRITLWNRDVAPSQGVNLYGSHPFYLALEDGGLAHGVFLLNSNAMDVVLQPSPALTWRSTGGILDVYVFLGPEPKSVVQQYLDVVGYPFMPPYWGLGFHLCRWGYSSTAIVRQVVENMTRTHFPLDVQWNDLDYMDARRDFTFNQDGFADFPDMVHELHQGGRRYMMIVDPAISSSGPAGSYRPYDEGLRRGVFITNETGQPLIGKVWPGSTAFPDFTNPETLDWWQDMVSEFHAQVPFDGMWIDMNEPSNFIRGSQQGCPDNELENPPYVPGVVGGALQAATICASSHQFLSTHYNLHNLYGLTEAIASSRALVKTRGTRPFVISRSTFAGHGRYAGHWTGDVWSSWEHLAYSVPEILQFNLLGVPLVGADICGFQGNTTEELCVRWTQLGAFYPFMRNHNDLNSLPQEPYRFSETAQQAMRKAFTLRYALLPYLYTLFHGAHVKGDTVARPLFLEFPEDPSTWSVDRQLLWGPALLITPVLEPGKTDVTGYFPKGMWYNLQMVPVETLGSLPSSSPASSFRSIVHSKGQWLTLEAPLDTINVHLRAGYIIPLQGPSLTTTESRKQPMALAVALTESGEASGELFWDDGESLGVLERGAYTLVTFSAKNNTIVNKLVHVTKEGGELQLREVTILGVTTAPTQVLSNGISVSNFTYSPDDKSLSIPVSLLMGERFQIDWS
Sequence of Oligo-1,6-glucosidase IMA1 (Saccharomyces cerevisiae S288c) (P53051 whole entry): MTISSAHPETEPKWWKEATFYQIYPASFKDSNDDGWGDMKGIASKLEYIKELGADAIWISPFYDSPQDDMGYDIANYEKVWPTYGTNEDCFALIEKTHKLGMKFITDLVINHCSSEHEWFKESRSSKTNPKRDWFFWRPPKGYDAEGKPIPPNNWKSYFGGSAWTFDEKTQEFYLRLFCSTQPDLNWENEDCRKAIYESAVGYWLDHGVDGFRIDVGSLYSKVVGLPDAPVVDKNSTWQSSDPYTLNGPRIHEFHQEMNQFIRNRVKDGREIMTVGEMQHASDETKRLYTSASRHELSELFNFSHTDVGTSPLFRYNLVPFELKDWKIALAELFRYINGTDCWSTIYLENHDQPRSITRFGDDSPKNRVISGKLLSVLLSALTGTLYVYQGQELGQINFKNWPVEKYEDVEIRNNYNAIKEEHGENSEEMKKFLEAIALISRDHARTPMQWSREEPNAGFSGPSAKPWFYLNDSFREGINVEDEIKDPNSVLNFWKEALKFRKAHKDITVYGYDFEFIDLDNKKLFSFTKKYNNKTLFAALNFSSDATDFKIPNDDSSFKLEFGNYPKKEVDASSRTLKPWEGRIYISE
Sequence of Alpha-glucosidase MAL12 (P53341 whole entry): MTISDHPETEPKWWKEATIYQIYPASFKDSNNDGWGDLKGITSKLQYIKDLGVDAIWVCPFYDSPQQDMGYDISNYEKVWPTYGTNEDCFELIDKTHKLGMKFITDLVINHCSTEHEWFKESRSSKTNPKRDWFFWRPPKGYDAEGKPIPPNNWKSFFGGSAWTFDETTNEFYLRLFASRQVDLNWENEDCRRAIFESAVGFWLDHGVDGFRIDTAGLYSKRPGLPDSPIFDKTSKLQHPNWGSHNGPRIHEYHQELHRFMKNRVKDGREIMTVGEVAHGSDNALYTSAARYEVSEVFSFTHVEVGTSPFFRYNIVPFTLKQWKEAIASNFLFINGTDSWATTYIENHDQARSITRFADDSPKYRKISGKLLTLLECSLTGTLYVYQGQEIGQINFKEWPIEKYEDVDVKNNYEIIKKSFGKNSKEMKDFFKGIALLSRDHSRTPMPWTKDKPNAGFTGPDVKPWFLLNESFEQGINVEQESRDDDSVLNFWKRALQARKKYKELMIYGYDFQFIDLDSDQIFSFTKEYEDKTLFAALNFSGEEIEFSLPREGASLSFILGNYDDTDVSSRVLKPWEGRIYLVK
Sequence of Beta-glucosidase A (P10482 whole entry): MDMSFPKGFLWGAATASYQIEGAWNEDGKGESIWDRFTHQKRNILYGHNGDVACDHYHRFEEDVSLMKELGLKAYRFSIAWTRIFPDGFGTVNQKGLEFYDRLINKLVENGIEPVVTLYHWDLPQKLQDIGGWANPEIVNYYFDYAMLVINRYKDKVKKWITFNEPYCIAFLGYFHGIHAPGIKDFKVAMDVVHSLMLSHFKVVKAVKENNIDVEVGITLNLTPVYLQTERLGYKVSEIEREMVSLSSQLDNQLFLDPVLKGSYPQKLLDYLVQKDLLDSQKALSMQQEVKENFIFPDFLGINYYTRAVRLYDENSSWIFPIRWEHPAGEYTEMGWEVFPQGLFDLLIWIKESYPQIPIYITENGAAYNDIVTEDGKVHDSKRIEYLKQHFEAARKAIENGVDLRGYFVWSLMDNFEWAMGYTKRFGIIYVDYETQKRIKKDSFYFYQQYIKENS

Row | inhibition (Oryza sativa) | inhibition [5] | inhibition [6] | IC50 (Beta-mannosidase) | SMILES | Activity (Oryza sativa) | Activity [7] | Activity [9] | Activity (Penicillium decumbens) | Activity [4] | Activity [10] | Activity [5] | other results
1 | < 50% | < 50% | < 50% |  | OC[C@H]1NC[C@@H](O)[C@H](O)[C@@H]1O |  |  |  |  |  |  |  | inhibition [1]: < 50%; IC50 [2]: 1.8 µM; inhibition [3]: < 50%; inhibition [4]: < 50%
2 | < 50% |  | < 50% | 320 µM | OCC[C@H]1N[C@H](CO)[C@@H](O)[C@@H]1O |  |  |  |  |  |  |  | IC50 (Alpha-glucosidase MAL12): 250 µM; IC50 [2]: 94 µM; IC50 (Beta-glucosidase A): 350 µM; inhibition [4]: < 50%; IC50 (Beta-galactosidase): 88 µM
3 | < 50% |  | < 50% | 160 µM | OCC[C@H]1N[C@H](CO)[C@@H](O)[C@@H]1O[C@@H]1O[C@H](CO)[C@@H](O)[C@H](O)[C@@H]1O |  |  |  |  |  |  |  | IC50 [8]: 78 µM; inhibition [3]: < 50%; inhibition [4]: < 50%
4 |  |  |  |  | C[C@@H]1CC[C@@H]2[C@H](O)[C@H](O)[C@@H](CO)N12 (relative stereo) | inactive | inactive | inactive | inactive | inactive | inactive | inactive | 
5 |  |  |  |  | C[C@@H]1C[C@H](O)[C@@H]2[C@H](O)[C@@H](O)[C@@H](CO)N21 (relative stereo) | inactive | inactive | inactive | inactive | inactive | inactive | inactive | 
6 |  |  |  |  | C[C@H]1CC[C@@H]2[C@H](O)[C@H](O)[C@@H](CO)N21 (relative stereo) | inactive | inactive | inactive | inactive | inactive | inactive | inactive | 
7 |  |  |  |  | C[C@H]1CC[C@@H]2[C@H](O)[C@H](O)[C@H](CO)N21 (relative stereo) | inactive | inactive | inactive | inactive | inactive | inactive | inactive | Activity [1]: inactive
8 |  |  |  |  | C[C@@H]1CC[C@@H]2[C@@H](O)[C@@H](O)[C@@H](CO)N12 (relative stereo) [HYACINTHACINE A5] | inactive | inactive | inactive | inactive | inactive | inactive | inactive | IC50 [11]: 110 µM
9 |  |  |  |  | C[C@@H]1C[C@H](O)[C@@H]2[C@H](O)[C@H](O)[C@@H](CO)N21 (relative stereo) [HYACINTHACINE B5] | inactive | inactive | inactive | inactive | inactive | inactive | inactive | IC50 [11]: 110 µM
10 |  | < 50% | < 50% | 53 µM | OCC(O)[C@H]1N[C@H](CO)[C@@H](O)[C@@H]1O (single isomer, unassigned) |  |  |  |  |  |  |  | IC50 (Alpha-glucosidase MAL12): 220 µM; IC50 [12]: 95 µM; IC50 (Beta-glucosidase A): 3.2 µM; inhibition (Penicillium decumbens): < 50%; IC50 (Beta-galactosidase): 4.4 µM
11 |  | < 50% | < 50% | 35 µM | CC(O)[C@H]1N[C@H](CO)[C@@H](O)[C@@H]1O (single isomer, unassigned) |  |  |  |  |  |  |  | IC50 (Alpha-glucosidase MAL12): 85 µM; IC50 [12]: 9.2 µM; IC50 (Beta-glucosidase A): 6.7 µM; inhibition (Penicillium decumbens): < 50%; IC50 (Beta-galactosidase): 3.4 µM

Row | SMILES | inhibition (Oryza sativa) | inhibition [5] | inhibition [6] | IC50 (Beta-mannosidase) | Activity (Oryza sativa) | Activity [7] | Activity [9] | Activity (Penicillium decumbens) | Activity [4] | Activity [10] | Activity [5] | other results
12 | OCC[C@H]1N[C@@H](CO)[C@H](O)[C@H]1O | < 50% |  |  |  |  |  |  |  |  |  |  | inhibition [1]: < 50%; inhibition [7]: < 50%; IC50 [8]: 840 µM; inhibition [3]: < 50%; inhibition (Penicillium decumbens): < 50%
13 | OC[C@H]1NC[C@H](O)[C@@H](O)[C@@H]1O [DUVOGLUSTAT] |  | < 50% |  |  |  |  |  |  |  |  |  | inhibition [1]: < 50%; IC50 [12]: 0.05 µM; IC50 [2]: 850 µM; inhibition [7]: < 50%
